The record followed here is ChEMBL document CHEMBL1129625, “11-substituted (R)-aporphines: synthesis, pharmacology, and modeling of D2A and 5-HT1A receptor interactions” (J Med Chem, 1996).

The target in test [1] is T1, 5-hydroxytryptamine receptor 1A (Rattus norvegicus, UniProt P19327).
T1 sequence (P19327 whole entry): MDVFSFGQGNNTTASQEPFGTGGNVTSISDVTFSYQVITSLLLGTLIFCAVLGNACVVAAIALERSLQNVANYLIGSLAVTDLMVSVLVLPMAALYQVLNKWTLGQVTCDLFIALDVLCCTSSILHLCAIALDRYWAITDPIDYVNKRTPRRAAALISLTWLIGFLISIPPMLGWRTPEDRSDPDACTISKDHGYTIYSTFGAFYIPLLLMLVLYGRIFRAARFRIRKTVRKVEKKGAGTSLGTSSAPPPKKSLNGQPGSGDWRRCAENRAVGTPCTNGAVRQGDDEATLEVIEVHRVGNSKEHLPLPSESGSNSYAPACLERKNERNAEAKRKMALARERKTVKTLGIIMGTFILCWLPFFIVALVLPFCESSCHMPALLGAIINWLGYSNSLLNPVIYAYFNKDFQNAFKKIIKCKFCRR
The test is described as follows: In vitro displacement of [3H]8-OH-DPAT binding to rat hippocampal 5-hydroxytryptamine 1A receptor. The class given is tissue-based, Hippocampus. For orientation: Displacement assays read how much labelled ligand stays bound in the presence of the test substance.

Test [2] has as its target T2, D(2) dopamine receptor (Homo sapiens, UniProt P14416). Put plainly: Displacement of [3H]raclopride from human Dopamine receptor D2A.
For test [3], the target named is T3, D(1A) dopamine receptor (Rattus norvegicus, UniProt P18901). Put plainly: Affinity for dopamine receptor D1 binding measured by competition against [3H]-SCH- 23390 to rat striatal membrane. Set-up: species or system Striatum. Summed up: (§1)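 Radioligand displacement analysed with a one-site model. D1 sites come from rat striatum and are labelled with [3H]SCH23390. D2A is the cloned human receptor expressed in Ltk- cells and labelled with [3H]raclopride. Ki is the mean ± standard error of n = 2–3 experiments.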
T3 sequence (P18901 whole entry): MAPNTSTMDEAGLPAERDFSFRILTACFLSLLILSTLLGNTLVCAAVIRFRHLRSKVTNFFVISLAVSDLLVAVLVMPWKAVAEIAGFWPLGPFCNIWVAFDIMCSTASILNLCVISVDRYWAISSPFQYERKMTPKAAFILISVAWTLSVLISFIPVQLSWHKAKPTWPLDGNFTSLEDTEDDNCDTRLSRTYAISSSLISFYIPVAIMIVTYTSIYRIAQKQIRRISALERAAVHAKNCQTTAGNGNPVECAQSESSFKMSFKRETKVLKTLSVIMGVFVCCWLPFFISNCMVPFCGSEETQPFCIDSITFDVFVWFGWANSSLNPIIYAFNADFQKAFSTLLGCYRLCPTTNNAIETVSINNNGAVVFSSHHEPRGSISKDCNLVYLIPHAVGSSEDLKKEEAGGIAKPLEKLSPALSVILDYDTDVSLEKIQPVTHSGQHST

The target in test [4] is T3, D(1A) dopamine receptor.
The subject of test [5] is Rattus norvegicus. The test is described as follows: In vivo accumulation of 5HTP in percent of saline control was determined in cortex of reserpine pretreated rat at a dose of 3.3 uM/kg. It is filed as functional. The procedure, abridged:
(§2)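 Rats get reserpine 5 mg/kg sc 18–20 h beforehand. A single dose of test drug is given. NSD1015 (117 mg/kg sc) is injected 30 min after drug to block decarboxylase. 5-HTP or DOPA accumulation is measured in limbic forebrain, striatum and cortex and expressed as percent of saline controls, mean ± SEM, n = 2–4. Statistics use one-way ANOVA with Fisher's PLSD.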

The subject of test [6] is Rattus norvegicus. Put plainly: In vivo accumulation of DOPA in percent of saline control was determined in limbic forebrain of reserpine pretreated rat at a dose of 3.3 uM/kg. The class given is functional. The procedure, abridged: as §2
The subject of test [7] is Rattus norvegicus. The test is described as follows: In vivo accumulation of DOPA in percent of saline control was determined in cortex of reserpine pretreated rat at a dose of 3.3 uM/kg. It is filed as functional. Summed up:
as §2

In test [8] the test system is Rattus norvegicus. Put plainly: In vivo accumulation of DOPA in percent of saline control was determined in striatum of reserpine pretreated rat at a dose of 3.3 uM/kg. It is filed as functional. Summed up: as §2
Test [9] has as its system Rattus norvegicus. The test is described as follows: In vivo accumulation of 5HTP in percent of saline control was determined in limbic forebrain of reserpine pretreated rat at a dose of 3.3 uM/kg. It is filed as functional. Summed up:
as §2

The subject of test [10] is Rattus norvegicus. Put plainly: In vivo accumulation of 5HTP in percent of saline control was determined in striatum of reserpine pretreated rat at a dose of 3.3 uM/kg. It is filed as functional. The procedure, abridged: as §2
Test [11] deals with T2, D(2) dopamine receptor. The test is described as follows: Displacement of [3H]-raclopride fromd human Dopamine receptor D2A expressed in LtK- cells. The class given is cell-based. The procedure, abridged:
as §1

In test [12] the test system is Rattus norvegicus. The test is described as follows: In vivo accumulation of DOPA in percent of saline control was determined in cortex of reserpine pretreated rat at a dose of 30 uM/kg. It is filed as functional. The procedure, abridged:
as §2

Test [13] concerns Rattus norvegicus. The test is described as follows: In vivo accumulation of 5HTP in percent of saline control was determined in cortex of reserpine pretreated rat at a dose of 30 uM/kg. It is filed as functional. Summed up: as §2
In test [14] the test system is Rattus norvegicus. The test is described as follows: In vivo accumulation of DOPA in percent of saline control was determined in limbic forebrain of reserpine pretreated rat at a dose of 30 uM/kg. The class given is functional. The procedure, abridged: as §2
Test [15] concerns Rattus norvegicus. Put plainly: In vivo accumulation of 5HTP in percent of saline control was determined in limbic forebrain of reserpine pretreated rat at a dose of 30 uM/kg. It is filed as functional. Summed up:
as §2

For test [16], the system named is Rattus norvegicus. The test is described as follows: In vivo accumulation of DOPA in percent of saline control was determined in striatum of reserpine pretreated rat at a dose of 30 uM/kg. The class given is functional. The procedure, abridged:
as §2

Test [17] has as its system Rattus norvegicus. The test is described as follows: In vivo accumulation of 5HTP in percent of saline control was determined in striatum of reserpine pretreated rat at a dose of 30 uM/kg. It is filed as functional. The procedure, abridged:
as §2

The test system of test [18] is Rattus norvegicus. The test is described as follows: In vivo accumulation of DOPA in percent of saline control was determined in cortex of reserpine pretreated rat at dose of 3.5 uM/kg. It is filed as functional. Summed up: as §2
Test [19] concerns Rattus norvegicus. The test is described as follows: In vivo accumulation of DOPA in percent of saline control was determined in striatum of reserpine pretreated rat at dose of 3.5 uM/kg. The class given is functional. Summed up: as §2
In test [20] the test system is Rattus norvegicus. Put plainly: In vivo accumulation of 5HTP in percent of saline control was determined in cortex of reserpine pretreated rat at dose of 3.5 uM/kg. The class given is functional. Summed up: as §2
The test system of test [21] is Rattus norvegicus. The test is described as follows: In vivo accumulation of 5HTP in percent of saline control was determined in striatum of reserpine pretreated rat at dose of 3.5 uM/kg. The class given is functional. Summed up: as §2
Test [22] relates to Rattus norvegicus. The test is described as follows: In vivo accumulation of DOPA in percent of saline control was determined in limbic forebrain of reserpine pretreated rat at dose of 3.5 uM/kg. The class given is functional. Summed up: as §2
Test [23] deals with Rattus norvegicus. Put plainly: In vivo accumulation of 5HTP in percent of saline control was determined in limbic forebrain of reserpine pretreated rat at dose of 3.5 uM/kg. The class given is functional. The procedure, abridged: as §2

What is called Ki is a measure of affinity in units of concentration, obtained from inhibition or displacement. Lower therefore signals tighter binding.

T2 sequence (P14416 whole entry): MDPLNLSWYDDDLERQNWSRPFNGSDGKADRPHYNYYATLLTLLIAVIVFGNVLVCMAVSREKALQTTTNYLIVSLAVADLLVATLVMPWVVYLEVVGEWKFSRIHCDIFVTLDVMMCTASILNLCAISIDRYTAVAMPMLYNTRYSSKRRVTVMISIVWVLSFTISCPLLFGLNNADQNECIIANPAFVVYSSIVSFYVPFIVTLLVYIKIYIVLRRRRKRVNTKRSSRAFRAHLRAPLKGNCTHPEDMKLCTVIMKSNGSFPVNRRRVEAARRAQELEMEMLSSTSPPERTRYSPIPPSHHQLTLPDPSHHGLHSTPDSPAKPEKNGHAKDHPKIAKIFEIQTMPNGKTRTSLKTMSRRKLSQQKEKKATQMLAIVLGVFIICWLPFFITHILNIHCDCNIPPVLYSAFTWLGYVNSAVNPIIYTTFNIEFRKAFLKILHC

On to `COc1cccc2c1-c1cccc3c1[C@@H](C2)N(C(C)C)CC3`, for which the figures for the inhibitory constant (Ki) (in test [1]; at D(2) dopamine receptor [2]; on D(1A) dopamine receptor [3]) were 375 nM, 1000 nM and greater than 10000 nM, respectively.

For `CN1CCc2cccc3c2[C@H]1Cc1cccc(C#N)c1-3`, the figures for the Ki (in [1]; at D(2) dopamine receptor [2]; at D(1A) dopamine receptor [4]) were 41.1 nM, 183 nM and 279 nM, respectively.

Turning to `COc1cccc2c1-c1cccc3c1[C@@H](C2)N(C)CC3`, the Ki in test [1] is 5.1 nM; at D(2) dopamine receptor [2], 551 nM; at D(1A) dopamine receptor [4], 606 nM.

Consider `CCc1cccc2c1-c1cccc3c1[C@@H](C2)N(C)CC3`, for which the Accumulation with Rattus norvegicus [5] amounted to 104; with Rattus norvegicus [6] it was 87; with Rattus norvegicus [7] it was 100; in the test on Rattus norvegicus [8] it was 92; with Rattus norvegicus [9], 83; with Rattus norvegicus [10], 95. For the same molecule, the Ki in [1] stood at 4.5 nM; on D(2) dopamine receptor [2], 79.2 nM; at D(1A) dopamine receptor [4], 270 nM.

For `COc1cccc2c1-c1cccc3c1[C@@H](C2)NCC3`, the Ki was 8.3 nM in test [1], greater than 5000 nM on D(1A) dopamine receptor [4] and greater than 1000 nM at D(2) dopamine receptor [11].

In the case of `CCCN1CCc2cccc3c2[C@H]1Cc1cccc(OC)c1-3`, the Accumulation is 82 in the test with Rattus norvegicus [12]; 89 in the test on Rattus norvegicus [13]; 66 in the test with Rattus norvegicus [14]; 96 in the test with Rattus norvegicus [15]; 43 in the test with Rattus norvegicus [16]; 87 in the test with Rattus norvegicus [17]. Moreover, the inhibitory constant (Ki) in [1] was 31.3 nM; on D(1A) dopamine receptor [4] it was greater than 5000 nM; at D(2) dopamine receptor [11] it was 826 nM.

As for `Oc1cccc2c1-c1cccc3c1[C@@H](C2)N(Cc1ccccc1)CC3`, the inhibition constant Ki in test [1] is greater than 5000 nM; at D(1A) dopamine receptor [4] it was greater than 3000 nM; on D(2) dopamine receptor [11] it was greater than 1000 nM.

As to `COc1cccc2c1-c1cccc3c1[C@@H](C2)N(Cc1ccccc1)CC3`, the results for the inhibitory constant (Ki) (in test [1]; at D(1A) dopamine receptor [4]; at D(2) dopamine receptor [11]) were 3220 nM, greater than 10000 nM and greater than 1000 nM, respectively.

Turning to `CN1CCc2cccc3c2[C@H]1Cc1cccc(O)c1-3`, the Accumulation with Rattus norvegicus [18] was determined as 103; with Rattus norvegicus [19], 30; with Rattus norvegicus [20], 93; in the test on Rattus norvegicus [21] it was 83; in the test with Rattus norvegicus [22], 67; with Rattus norvegicus [23], 98.
